Test results from ChEMBL document CHEMBL1134798, “Pharmacological evaluation of a diarylmethylene-piperidine derivative: a new potent atypical antipsychotic?” (Bioorg Med Chem Lett, 2001).
Calls of active or inactive are those of the source. The calls are words filed in the database; no cut-off is given here.

Columns and labels:
Mus musculus [1] = assay: Effective dose required for inhibition of apomorphine(sc, 2.5 mg/kg ) induced climbing in mice on ip administration; assay type: functional; conditions: route intraperitoneal
Summary of the method: (§1)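 Apomorphine hydrochloride given sc at 2.5 mg/kg to induce climbing and stereotypy. Compounds dosed 30 min earlier, groups of eight mice. ED50 for each behaviour by non-linear regression.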

Mus musculus [2] = assay: Effective dose required for inhibition of DOI-induced head-twitches in mice on ip administration; assay type: functional
Summary of the method: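 Head-twitches elicited by ip (±)-DOI hydrochloride, 1.6 mg/kg. Mice (groups of eight) pretreated ip 30 min before DOI. Twitches counted for 5 min starting 5 min after DOI. ED50 by non-linear regression.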

Mus musculus [3] = assay: Effective dose required for inhibition of apomorphine(sc, 2.5 mg/kg ) induced stereotypy in mice on ip administration; assay type: functional; conditions: route intraperitoneal; summary of the method: as §1
[4] = molecular target: Serotonin 2 (5-HT2) receptor (Homo sapiens, UniProt P41595+P28223+P28335); assay: In vitro binding affinity for 5-hydroxytryptamine 2 receptor; assay type: protein assay
D(4) dopamine receptor = molecular target: T1, D(4) dopamine receptor (Homo sapiens, UniProt P21917); assay: In vitro binding affinity for Dopamine receptor D4
T1 sequence (P21917 whole entry): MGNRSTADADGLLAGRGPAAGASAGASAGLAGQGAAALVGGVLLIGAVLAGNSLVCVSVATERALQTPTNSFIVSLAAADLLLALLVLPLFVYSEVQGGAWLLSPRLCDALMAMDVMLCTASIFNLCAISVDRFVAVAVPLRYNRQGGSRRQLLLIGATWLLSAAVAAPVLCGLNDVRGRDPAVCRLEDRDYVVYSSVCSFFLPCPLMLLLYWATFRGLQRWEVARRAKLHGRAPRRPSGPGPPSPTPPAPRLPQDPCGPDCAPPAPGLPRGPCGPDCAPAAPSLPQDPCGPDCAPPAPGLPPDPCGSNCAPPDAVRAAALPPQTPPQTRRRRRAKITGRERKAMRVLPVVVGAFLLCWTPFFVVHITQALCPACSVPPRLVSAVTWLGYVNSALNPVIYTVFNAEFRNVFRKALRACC

Mus musculus [5] = species: Mus musculus; assay: Anticholinergic effect evaluated in mice using oxotremorine induced salivation; assay type: functional
Summary of the method: (§2)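 Oxotremorine 0.25 mg/kg ip induced tremors and salivation. Compounds were given ip 30 min beforehand, groups of six mice. Scoring every 5 min over 30 min. ED50 from non-linear regression.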

Mus musculus [6] = species: Mus musculus; assay: Lethality in mice evaluated in IRWIN-test; assay type: functional
Summary of the method: (§3)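 Irwin observational test run to a standard protocol after ip administration.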

Mus musculus [7] = species: Mus musculus; assay: Anticholinergic effect evaluated in mice using oxotremorine induced tremors; assay type: functional; summary of the method: as §2
Mus musculus [8] = species: Mus musculus; assay: Induction of convulsions in mice evaluated in IRWIN-test; assay type: functional; summary of the method: as §3
Mus musculus [9] = species: Mus musculus; assay: Induction of sedation in mice evaluated in IRWIN-test; assay type: functional; summary of the method: as §3
Mus musculus [10] = assay: Effective dose required for inhibition of apomorphine(sc, 2.5 mg/kg ) induced climbing in mice on po administration; assay type: functional
Summary of the method: (§4)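 Mice were dosed po 30 min before apomorphine hydrochloride (2.5 mg/kg sc), in groups of eight. ED50 for inhibition of climbing or stereotypy was derived by non-linear regression.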

Mus musculus [11] = assay: Effective dose required for inhibition of apomorphine(sc, 2.5 mg/kg ) induced stereotypy in mice on […]; assay type: functional; summary of the method: as §4
Mus musculus [12] = assay: Decrease in number of avoidance responses in mice at a dose ~100 mg/kg; assay type: functional; conditions: at 100 mg/kg
Mus musculus [13] = assay: Decrease in number of avoidance responses in mice at a dose ~110 mg/kg; assay type: functional
Mus musculus [14] = assay: Decrease in number of avoidance responses in mice at a dose ~115 mg/kg; assay type: functional
Mus musculus [15] = assay: Decrease in number of avoidance responses in mice at a dose ~60 mg/kg; assay type: functional; conditions: at 60 mg/kg
Mus musculus [16] = assay: Antagonistic activity on amphetamine-induced stereotypy at a dose of 100 umol/kg (p<0.05); assay type: functional
Mus musculus [17] = assay: Decrease in d-amphetamine-induced hyperactivity at a dose of 10 umol/kg (p<0.01); assay type: functional
Rattus norvegicus [18] = assay: Decrease in arterial blood pressure by the compound at a dose of 43.1-431 mg/kg in rats 24 hr after oral administration; No significant; assay type: functional, organism-based; conditions: Artery
Rattus norvegicus [19] = assay: Increase in heart rate by the compound at a dose of 43.1-431 mg/kg in rats on oral administration; No significant; assay type: functional, organism-based
Mus musculus [20] = assay: Anticholinergic effect evaluated in mice using oxotremorine induced salivation(ip); assay type: functional
Summary of the method: (§5)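 Mice were dosed ip 30 min before oxotremorine (0.25 mg/kg ip), in groups of six. Salivation and tremors were scored every 5 min for 30 min. ED50 was derived by non-linear regression.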

Mus musculus [21] = assay: Anticholinergic effect evaluated in mice using oxotremorine induced tremors(ip); assay type: functional; summary of the method: as §5
Mus musculus [22] = assay: Decrease in number of avoidance responses in mice at a dose ~10 mg/kg; assay type: functional; conditions: at 10 mg/kg
Mus musculus [23] = assay: Decrease in number of avoidance responses in mice at a dose ~25 mg/kg; assay type: functional
Mus musculus [24] = assay: Decrease in number of avoidance responses in mice at a dose ~50 mg/kg; assay type: functional
Mus musculus [25] = assay: Induction of catalepsy up to a dose of 160 mg/kg when administered po in mice; No induction; assay type: functional, organism-based; parameters: dose 160 mg/kg
Rattus norvegicus [26] = assay: Decrease in arterial blood pressure by the compound at a dose of 32.7 mg/kg in rats 0.5-2.5h after administration; assay type: functional, Artery
Rattus norvegicus [27] = assay: Increase in heart rate by the compound at a dose of 10.5 mg/kg in rats; assay type: functional

SMILES | ED50 (Mus musculus [1]) [µmol/kg] | ED50 (Mus musculus [2]) [µmol/kg] | ED50 (Mus musculus [3]) [µmol/kg] | Activity (Mus musculus [6]) | Activity (Mus musculus [8]) | Activity (Mus musculus [9]) | ED50 (Mus musculus [10]) [µmol/kg] | ED50 (Mus musculus [11]) [µmol/kg] | also measured
OCCOCCN1CCN(C2=Nc3ccccc3Sc3ccccc32)CC1 [QUETIAPINE] | 51 | 9 | 60 |  |  |  |  |  | 
NC(=O)C1CCC(CN2CCC(=C(c3ccccc3)c3ccc(F)cc3)CC2)O1 (configuration not stated) | 46 | 16 | 69 | 1000 | 320 | 100 | 140 | 290 | Log Ki [4]: -7.5; Ki (D(4) dopamine receptor): 158 nM; Activity (Mus musculus [5]): 20; Activity (Mus musculus [7]): 32; Decrease in No. of avoidence responses (Mus musculus [12]): 27%; Decrease in No. of avoidence responses (Mus musculus [13]): 45%; Decrease in No. of avoidence responses (Mus musculus [14]): 80%; Decrease in No. of avoidence responses (Mus musculus [15]): 12.5%; Decrease (Mus musculus [16]): 13%; Decrease (Mus musculus [17]): 44%; Decrease in arterial blood pressure (Rattus norvegicus [18]): inactive; Increase in heart rate (Rattus norvegicus [19]): inactive
O=C(CCCN1CCC(O)(c2ccc(Cl)cc2)CC1)c1ccc(F)cc1 [HALOPERIDOL] | 0.32 | 0.61 | 0.31 |  |  |  |  |  | 
CN1CCN(C2=Nc3cc(Cl)ccc3Nc3ccccc32)CC1 [CLOZAPINE] | 28 | 1.5 | 67 | 320 | 180 | 3.2 | 30 | 62 | Activity (Mus musculus [20]): 8; Activity (Mus musculus [21]): 12; Decrease in No. of avoidence responses (Mus musculus [22]): 10%; Decrease in No. of avoidence responses (Mus musculus [23]): 65%; Decrease in No. of avoidence responses (Mus musculus [24]): 85%; Induction of catalepsy (Mus musculus [25]): inactive; Decrease in arterial blood pressure (Rattus norvegicus [26]): 32%; Increase in heart rate (Rattus norvegicus [27]): 49%
